Results as given in paper PMC6349029 (Bioorganic & medicinal chemistry letters, 2018).

Experiments:
kidney filter = conditions: in vivo animal model; cited from earlier work
TRPC5 channel = molecular target: T1, TRPC5 channel (Homo sapiens, UniProt Q9UL62); test: TRPC5 % inhibition at single concentration, Syncropatch; assay type: cell-based; conditions: read-out: % inhibition at 3 μM, Table 3
T1 sequence (Q9UL62 1-973): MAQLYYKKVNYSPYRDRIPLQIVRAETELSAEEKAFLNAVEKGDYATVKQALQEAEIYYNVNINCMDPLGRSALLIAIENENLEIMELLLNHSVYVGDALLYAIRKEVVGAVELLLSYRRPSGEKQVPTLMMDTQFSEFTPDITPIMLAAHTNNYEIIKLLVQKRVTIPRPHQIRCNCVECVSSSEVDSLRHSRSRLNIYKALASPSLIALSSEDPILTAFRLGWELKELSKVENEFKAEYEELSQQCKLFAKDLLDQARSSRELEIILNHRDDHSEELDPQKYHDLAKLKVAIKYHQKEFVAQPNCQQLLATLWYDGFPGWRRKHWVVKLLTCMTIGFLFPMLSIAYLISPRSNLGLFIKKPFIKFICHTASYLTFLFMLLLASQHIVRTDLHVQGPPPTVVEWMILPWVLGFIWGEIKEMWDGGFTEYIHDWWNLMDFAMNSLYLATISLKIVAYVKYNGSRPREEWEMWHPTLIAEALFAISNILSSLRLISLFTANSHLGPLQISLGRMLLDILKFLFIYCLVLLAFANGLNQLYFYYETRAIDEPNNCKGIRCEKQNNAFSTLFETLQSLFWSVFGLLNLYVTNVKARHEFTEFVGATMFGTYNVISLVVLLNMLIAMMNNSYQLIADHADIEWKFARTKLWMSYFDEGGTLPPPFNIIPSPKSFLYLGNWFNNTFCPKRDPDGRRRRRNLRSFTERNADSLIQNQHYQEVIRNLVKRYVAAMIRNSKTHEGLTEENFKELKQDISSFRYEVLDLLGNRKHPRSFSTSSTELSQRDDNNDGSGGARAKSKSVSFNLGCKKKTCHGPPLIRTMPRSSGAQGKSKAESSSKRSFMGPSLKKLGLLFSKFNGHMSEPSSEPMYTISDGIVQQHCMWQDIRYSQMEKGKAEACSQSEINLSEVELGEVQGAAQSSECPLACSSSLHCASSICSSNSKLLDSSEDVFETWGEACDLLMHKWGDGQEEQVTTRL
In short: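 Automated patch-clamp (Syncropatch) first-pass screen of TRPC5 channel block. Each test compound was run at one concentration (3 μM) in a single well. Values were normalised so that the furfuryl-amine reference analogue's inhibition at 3 μM equals 100%. A reference inhibitor and DMSO served as controls on every plate. Recordings came from at least one session over two assay plates.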

TRPC4 = conditions: cited from earlier work
TRPC6 = conditions: cited from earlier work
[1] = tested on: animal models of kidney disease; conditions: previously shown; cited from earlier work

inhibition at 3 µM (TRPC5 channel) | Structure (SMILES) | protection of the kidney filter (kidney filter) | selectivity for TRPC5 over TRPC4 (TRPC4) | selectivity for TRPC5 over TRPC6 (TRPC6) | activity in animal models of kidney disease [1]
– | Cc1cc(N2CCCCC2)nc2ccccc12 [ML204] | protect the kidney filter | – | – | –
100% | c1ccc(Cn2c(NCc3ccco3)nc3ccccc32)cc1 [Compound 2] | – | selective | selective | active
167% | Fc1ccc(Cn2c(NCc3ccco3)nc3ccccc32)cc1 [Compound 6o] | – | – | – | –
